From ChEMBL document CHEMBL1126969, “Antipsoriatic anthrones with modulated redox properties. 1. Novel 10-substituted 1,8-dihydroxy-9(10H)-anthracenones as inhibitors of 5-lipoxygenase” (J Med Chem, 1993)
pIC50: −log10 of the molar value.

Legend:
[1] = Deoxyribose-damaging property as a measure of hydroxyl-radical formation (uM test compound)
[2] = Reducing activity against 2,2-diphenyl-1-picrylhydrazyl; type: ADME
[3] = molecular target: T1, Arachidonate 5-lipoxygenase (Bos taurus, UniProt Q9BEG3); experiment: Inhibitory activity against 5-lipoxygenase (inhibition of 5-HETE and LTB4 biosynthesis) in bovine polymorphonuclear leukocytes (PMNL).; type: cell-based
T1 sequence (Q9BEG3 whole entry): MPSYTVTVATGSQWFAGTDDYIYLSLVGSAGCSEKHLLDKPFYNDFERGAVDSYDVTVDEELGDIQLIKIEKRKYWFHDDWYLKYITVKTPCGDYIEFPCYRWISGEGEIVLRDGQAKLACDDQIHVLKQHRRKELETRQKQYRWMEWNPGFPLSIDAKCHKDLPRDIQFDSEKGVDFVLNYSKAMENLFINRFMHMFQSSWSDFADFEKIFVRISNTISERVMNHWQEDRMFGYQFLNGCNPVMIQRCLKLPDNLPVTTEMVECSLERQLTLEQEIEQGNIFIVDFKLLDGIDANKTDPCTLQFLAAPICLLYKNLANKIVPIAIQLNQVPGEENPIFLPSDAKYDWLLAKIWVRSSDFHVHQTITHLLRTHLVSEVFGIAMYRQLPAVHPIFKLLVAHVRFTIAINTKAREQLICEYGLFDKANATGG

[4] = molecular target: T2, Arachidonate 5-lipoxygenase (Bos taurus) (UniProt Q9BEG3); experiment: Inhibitory activity against 5-lipoxygenase (inhibition of 5-HETE and LTB4 biosynthesis) in bovine polymorphonuclear leukocytes (PMNL) at 30 uM; type: cell-based
T2 sequence (whole entry): T1 sequence (Q9BEG3 whole entry)
How it was run: (§1)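 Bovine PMNL from EDTA blood, platelets removed, 1×10^7 cells/mL in PBS pH 7.4. Compound (DMSO, 0.4% final) preincubated 15 min at 37 °C, then stimulated with CaCl2 2 mM and A23187 20 μM for 10 min. Stopped with methanol/acetonitrile containing NDGA and PGB2 marker. LTB4 (280 nm) and 5-HETE (232 nm) quantified by RP-HPLC against internal and external standards.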

[5] = (§2) Deoxyribose-damaging property as a measure of hydroxyl-radical formation (uM of malondialdehyde/mmol of deoxyribose released by 75 uM test compound)
How it was run: (§3)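 2-Deoxy-D-ribose (2 mM) with FeCl3 (0.1 mM) in 30 mM KH2PO4-KOH buffer pH 7.4, compound at 75 μM final (acetonitrile vehicle, fresh stocks), 2 h at 37 °C. TBA/trichloroacetic acid added, heated 100 °C 15 min, acidified, extracted into butanol, A532 read. Calibrated against malondialdehyde standard; expressed as μmol MDA/mmol deoxyribose.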

[6] = Reducing activity against 2,2-diphenyl-1-picrylhydrazyl with an equimolar amount of the test compound; c = Not reactive; type: ADME
[7] = molecular target: T2, Arachidonate 5-lipoxygenase (Bos taurus); experiment: Inhibitory activity against 5-lipoxygenase (inhibition of 5-HETE and LTB4 biosynthesis) in bovine polymorphonuclear leukocytes (PMNL); type: cell-based; details: concentration not given here; how it was run: as §1
[8] = as §2; type: ADME; how it was run: as §3

Row | SMILES | Deoxyribose degradation (uM of MDA mM-1) [1] | kDPPH [2] | pIC50 [3] | inhibition [4] | further results
1 | COc1cc(CCC(=O)C2c3cccc(O)c3C(=O)c3c(O)cccc32)cc(OC)c1OC | < 0.2 | 10.3 M⁻¹ s⁻¹ |  |  | 
2 | COc1ccc(CCC(=O)C2c3cccc(O)c3C(=O)c3c(O)cccc32)cc1OC | < 0.2 | 8.7 M⁻¹ s⁻¹ | 4.77 |  | 
3 | O=C1c2c(O)cccc2C(C(=O)Cc2ccccc2)c2cccc(O)c21 | < 0.2 | 16.4 M⁻¹ s⁻¹ |  |  | 
4 | O=C1c2c(O)cccc2C(C(=O)Cc2ccc(O)cc2)c2cccc(O)c21 | 0.36 | 14.7 M⁻¹ s⁻¹ |  |  | 
5 | COc1ccc(CC(=O)C2c3cccc(O)c3C(=O)c3c(O)cccc32)cc1 | < 0.2 | 15.1 M⁻¹ s⁻¹ | 6.30 |  | 
6 | Cc1ccc(C=C2c3cccc(O)c3C(=O)c3c(O)cccc32)cc1 | < 0.15 | < 1 M⁻¹ s⁻¹ |  | 23% | 
7 | O=C1c2c(O)cccc2C(C(=O)CCc2ccccc2)c2cccc(O)c21 | < 0.2 | 10.3 M⁻¹ s⁻¹ |  |  | 
8 | O=C1c2c(O)cccc2C(C(=O)Cc2ccc(O)c(O)c2)c2cccc(O)c21 |  | > 100 M⁻¹ s⁻¹ | 4.96 |  | Deoxyribose degradation (uM of MDA mM-1) [5]: 6.26
9 | O=C1c2c(O)cccc2Cc2cccc(O)c21 [ANTHRALIN] |  | 24.2 M⁻¹ s⁻¹ |  |  | 
10 | O=C1c2c(O)cccc2C(C(=O)/C=C/c2ccc([N+](=O)[O-])cc2)c2cccc(O)c21 |  | > 100 M⁻¹ s⁻¹ | 5.22 |  | Deoxyribose degradation (uM of MDA mM-1) [5]: 0.88
11 | O=C1c2c(O)cccc2C(C(=O)/C=C/c2ccccc2)c2cccc(O)c21 |  | > 100 M⁻¹ s⁻¹ |  |  | Deoxyribose degradation (uM of MDA mM-1) [5]: 1.66
12 | COc1ccc(CCC(=O)C2c3cccc(O)c3C(=O)c3c(O)cccc32)cc1 | 1.4 | 7.4 M⁻¹ s⁻¹ | 6.00 |  | 
13 | CCCC(=O)C1c2cccc(O)c2C(=O)c2c(O)cccc21 [BUTANTRONE] | 0.24 | 7 M⁻¹ s⁻¹ | 4.48 |  | 
14 | CC(=O)Oc1cccc2cc3cccc(OC(C)=O)c3c(OC(C)=O)c12 [TRIACETOXYANTHRENE] |  |  |  | 15% | kDPPH [6]: Not Active; Deoxyribose degradation (uM of MDA mM-1) [5]: < 0.15
15 | O=C1c2c(O)cccc2C(C(=O)Cc2ccc(OCc3ccccc3)c(OCc3ccccc3)c2)c2cccc(O)c21 | < 0.2 | 15 M⁻¹ s⁻¹ |  | 34% | 
16 | O=C1c2c(O)cccc2C(C(=O)CCCCc2ccccc2)c2cccc(O)c21 | < 0.2 | 10.1 M⁻¹ s⁻¹ | 5.70 |  | 
17 | COc1ccc(CCC=C2c3cccc(O)c3C(=O)c3c(O)cccc32)cc1 | < 0.15 | < 1 M⁻¹ s⁻¹ |  |  | inhibition [7]: 24%
18 | O=C1c2c(O)cccc2C(C(=O)Cc2cc(O)c(O)c(O)c2)c2cccc(O)c21 |  | > 100 M⁻¹ s⁻¹ |  |  | Deoxyribose degradation (uM of MDA mM-1) [5]: 2.99
19 | COc1c(OC)c(OC(C)=O)c2cc(Cl)ccc2c1OC(C)=O [LONAPALENE] |  |  |  |  | kDPPH [6]: Not Active; Deoxyribose degradation (uM of MDA mM-1) [5]: < 0.15
20 | CC(Cc1ccc(O)c(O)c1)C(C)Cc1ccc(O)c(O)c1 (configuration not stated) [NORDIHYDROGUAIARETIC ACID] |  | > 100 M⁻¹ s⁻¹ |  |  | Deoxyribose degradation (uM of MDA mM-1) [5]: 0.23
21 | O=C1c2c(O)cccc2C(C(=O)CCCc2ccccc2)c2cccc(O)c21 | < 0.2 | 10.1 M⁻¹ s⁻¹ | 6.52 |  | 
22 | O=C1c2c(O)cccc2C(=Cc2ccc(O)c(O)c2)c2cccc(O)c21 |  | > 100 M⁻¹ s⁻¹ | 6.30 |  | Deoxyribose degradation (uM of MDA mM-1) [5]: 0.44

Row | SMILES | Deoxyribose degradation (uM of MDA mM-1) [1] | kDPPH [2] | pIC50 [3] | inhibition [4] | further results
23 | O=C1c2c(O)cccc2C(=CCCCCc2ccccc2)c2cccc(O)c21 | < 0.15 | < 1 M⁻¹ s⁻¹ |  | 0% | 
24 | O=C1c2c(O)cccc2C(=CCc2ccccc2)c2cccc(O)c21 | < 0.15 | < 1 M⁻¹ s⁻¹ |  | 30% | 
25 | O=C1c2c(O)cccc2C(C(=O)Cc2cc(OCc3ccccc3)c(OCc3ccccc3)c(OCc3ccccc3)c2)c2cccc(O)c21 |  | 15.3 M⁻¹ s⁻¹ |  |  | Deoxyribose degradation (uM of MDA mM-1) [5]: < 0.2
26 | O=C1c2c(O)cccc2C(C(=O)CCc2ccc(O)cc2)c2cccc(O)c21 | 2.5 | 7.8 M⁻¹ s⁻¹ | 6.00 |  | 
27 | COc1cccc(/C=C/C(=O)C2c3cccc(O)c3C(=O)c3c(O)cccc32)c1 |  | > 100 M⁻¹ s⁻¹ | 5.52 |  | 
28 | O=C1c2c(O)cccc2C(C(=O)Cc2ccc(OCc3ccccc3)cc2)c2cccc(O)c21 | < 0.2 | 13.3 M⁻¹ s⁻¹ | 6.22 |  | 
29 | COc1ccc(C=C2c3cccc(O)c3C(=O)c3c(O)cccc32)cc1 | < 0.15 | < 1 M⁻¹ s⁻¹ |  | < 10% | 
30 | O=C1c2c(O)cccc2C(=Cc2cc(O)c(O)c(O)c2)c2cccc(O)c21 |  | > 100 M⁻¹ s⁻¹ | 6.40 |  | Deoxyribose degradation [8]: 6.03 uM of MDA mM-1
31 | O=C(O)c1ccc(C=C2c3cccc(O)c3C(=O)c3c(O)cccc32)cc1 | < 0.15 | < 1 M⁻¹ s⁻¹ |  | < 10% | 
32 | O=C1c2c(O)cccc2C(=CCCCc2ccccc2)c2cccc(O)c21 | < 0.15 | < 1 M⁻¹ s⁻¹ |  | 21% | 
33 | O=C1c2c(O)cccc2C(=Cc2ccc([N+](=O)[O-])cc2)c2cccc(O)c21 | < 0.15 | < 1 M⁻¹ s⁻¹ | 5.70 |  | 
34 | CC(C)(C)c1cc(CC(=O)C2c3cccc(O)c3C(=O)c3c(O)cccc32)cc(C(C)(C)C)c1O | < 0.2 | > 100 M⁻¹ s⁻¹ |  |  | 
35 | COc1cc(C=C2c3cccc(O)c3C(=O)c3c(O)cccc32)cc(OC)c1OC | < 0.15 | < 1 M⁻¹ s⁻¹ |  | 10% | 
36 | O=C1c2c(O)cccc2C(C(=O)CCc2ccc(OCc3ccccc3)cc2)c2cccc(O)c21 | < 0.2 | 8.8 M⁻¹ s⁻¹ | 5.70 |  | 
37 | COC(=O)c1ccc(C=C2c3cccc(O)c3C(=O)c3c(O)cccc32)cc1 | < 0.15 | < 1 M⁻¹ s⁻¹ |  | < 10% | 
38 | O=C1c2c(O)cccc2C(C(=O)Cc2ccc([N+](=O)[O-])cc2)c2cccc(O)c21 | < 0.2 | 63.7 M⁻¹ s⁻¹ |  |  | 
39 | O=C1c2c(O)cccc2C(=CCCc2ccccc2)c2cccc(O)c21 | < 0.15 | < 1 M⁻¹ s⁻¹ |  |  | 
40 | O=C1c2c(O)cccc2C(=Cc2ccc(C(F)(F)F)cc2)c2cccc(O)c21 | < 0.15 | < 1 M⁻¹ s⁻¹ |  | 33% | 
41 | COc1ccc(C=C2c3cccc(O)c3C(=O)c3c(O)cccc32)cc1OC | < 0.15 | < 1 M⁻¹ s⁻¹ |  | < 10% | 
42 | O=C1c2c(O)cccc2C(=Cc2ccccc2)c2cccc(O)c21 | < 0.15 | < 1 M⁻¹ s⁻¹ |  | 34% | 
43 | N#Cc1ccc(C=C2c3cccc(O)c3C(=O)c3c(O)cccc32)cc1 | < 0.15 | < 1 M⁻¹ s⁻¹ |  | 34% | 
44 | O=C1c2c(O)cccc2C(=Cc2ccc(O)cc2)c2cccc(O)c21 | < 0.15 | > 100 M⁻¹ s⁻¹ | 5.40 |  | 
